Screening data deposited in PubChem BioAssay by several laboratories.
This is a sample that favours compounds with a hit; in the whole collection about 2.1% have one here.
STEP block = STEP phosphatase inhibitors, primary screen, biochemical, fluorescence intensity, uHTS; AID 588621, 2011; 0.25% of 360,000 active; inhibition, % at 20 µM; Tyrosine-protein phosphatase non-receptor type 5 (Homo sapiens), P54829; recombinant STEP, OMFP fluorogenic substrate;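 active = inhibition at 20 µM, scaled per plate between control wells, above about 37%, limit read from the data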;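 also: 0% = DMSO with enzyme and substrate and 100% = substrate only without enzyme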
Target sequence (P54829 whole entry, looked up): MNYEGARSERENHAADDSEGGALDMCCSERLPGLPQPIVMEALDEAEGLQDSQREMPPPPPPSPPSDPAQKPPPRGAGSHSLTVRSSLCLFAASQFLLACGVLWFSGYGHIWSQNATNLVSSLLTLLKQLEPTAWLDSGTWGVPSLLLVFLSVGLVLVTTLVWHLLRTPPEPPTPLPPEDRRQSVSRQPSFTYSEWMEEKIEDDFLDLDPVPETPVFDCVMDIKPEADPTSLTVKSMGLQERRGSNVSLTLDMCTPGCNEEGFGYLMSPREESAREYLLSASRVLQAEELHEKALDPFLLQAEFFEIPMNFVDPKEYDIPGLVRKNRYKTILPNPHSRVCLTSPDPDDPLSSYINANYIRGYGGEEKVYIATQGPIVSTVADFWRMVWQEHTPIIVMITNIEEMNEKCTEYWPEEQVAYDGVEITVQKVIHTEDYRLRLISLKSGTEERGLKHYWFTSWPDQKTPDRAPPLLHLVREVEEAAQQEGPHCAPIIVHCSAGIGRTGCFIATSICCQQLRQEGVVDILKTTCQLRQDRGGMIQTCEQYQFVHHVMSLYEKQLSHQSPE
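Test system: STEP tyrosine phosphatase / Reagent: OMFP at 25 µM / Doses: 20 µM, 1% DMSO / Read-out: percent inhibition scaled to no-enzyme and uninhibited-enzyme controls, plate-pattern corrected / Detection: FITC-channel fluorescence of OMFP product / Medium: Bis-Tris buffer pH 6.0, 2.5 mM DTT, 0.005% Tween 20 / Schedule: 20 min at room temperature, dark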
DNMT1 inh = human DNMT1 methyltransferase inhibitors, primary screen, biochemical, molecular beacon, fluorescence, HinP1I cleavage, uHTS; inhibition (reported as % activation of signal), % at 10 µM; 0.83% of 360,000 active; in the data active = inhibition above about 50%
Scp1 inh = Scp-1 phosphatase inhibitors, primary screen, biochemical, colorimetric, uHTS | AID 493091, 2011 | 0.88% of 340,000 active | inhibition, % at 20 µM | Carboxy-terminal domain RNA polymerase II polypeptide A small phosphatase 1 (Homo … | Recombinant Scp1, phosphopeptide, malachite green phosphate absorbance;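 active = inhibition above about 50% at 20 µM, limit read from the data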;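 also: plate controls were DMSO wells with enzyme for no effect and wells lacking enzyme for full effect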
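Test system: SCP-1 phosphatase catalytic domain, residues 76-261; measured by: colorimetric phosphate reagent with accelerator and stabiliser, absorbance at 630 nm; timing: enzyme reaction 45 min at room temperature, colour 5 min, stabilisation 30 min; also added: Phosphorylated 17-residue peptide substrate; compound dosing: one concentration, 20 µM, with 1.0% DMSO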
LMPTP inh = LMPTP phosphatase inhibitors, primary screen, biochemical, fluorescence intensity, uHTS; inhibition, % at 20 µM; Low molecular weight phosphotyrosine protein phosphatase (Homo sapiens), P24666; 0.22% of 360,000 active; recombinant LMPTP-A, OMFP fluorogenic substrate;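 active = compounds that cut the enzyme signal by at least half of the control window in the single-dose screen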;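 also: plate controls were DMSO wells with enzyme plus substrate for no effect and substrate without enzyme for full effect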
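Assay system: LMPTP-A, protein tyrosine phosphatase of low molecular weight / Medium: pH 6.0 Bis-Tris buffer with DTT and Triton X-100 / Schedule: 50 min enzyme reaction at room temperature, protected from light / Measured by: endpoint fluorescence intensity from OMFP dephosphorylation / Read-out basis: % inhibition relative to no-enzyme and uninhibited control wells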
SUMO1 PPI mod = modulators of SUMO1 protein-protein interactions, primary screen, biochemical, uHTS. Small ubiquitin-related modifier 1 (Homo sapiens), P63165. inhibition, % at 20 µM. 0.33% of 360,000 active. SUMO1 binding to a labelled peptide, TR-FRET, 1 h. AID 602429, 2012; in the data active = inhibition above about 37%
Target sequence (P63165 whole entry, looked up): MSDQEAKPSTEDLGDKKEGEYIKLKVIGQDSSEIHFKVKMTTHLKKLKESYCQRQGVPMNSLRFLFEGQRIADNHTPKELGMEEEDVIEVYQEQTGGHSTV
GRK2 aptamer HTS = compounds blocking aptamer binding on GRK2 – biochemical, human GRK2, bead flow cytometry, HTS, primary screen; Beta-adrenergic receptor kinase 1 (Homo sapiens), P25098; FAM-aptamer displacement from GRK2; inhibition of aptamer binding, % at 10 µM; 0.59% of 330,000 active; AID 488847, 2010;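 active = inhibition of aptamer binding above 40%, roughly 3 SD of noise, on plates passing a quality check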;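 also: median bead fluorescence of bound FAM aptamer so fluorescent compounds give negative values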
An asterisk follows results filed as active; · = no result shown.

SMILES | STEP block | DNMT1 inh | Scp1 inh | LMPTP inh | SUMO1 PPI mod | GRK2 aptamer HTS
O=C/C=C/c1coc2ccc3ccccc3c2c1=O | · | · | 103* | · | · | 0
Cc1cccnc1NC(=O)CCNC(=O)c1ccc(Cl)cc1 | -2 | 2 | -7 | 0 | 2 | 2
COCc1cc(C)nc(N/N=C/c2ccc(-c3ccc(C(=O)O)c(Cl)c3)o2)c1C#N | · | · | · | · | · | 16
CC(=O)Nc1ccc(NC(=O)c2cc(-c3ccc(C)cc3O)n[nH]2)cc1 | 3 | -6 | 2 | 0 | 74* | 0
Cc1cc(C)n(NC(=S)NC2CCCC2)c(=O)c1C#N | -1 | 1 | 15 | 0 | 5 | 0
O=C(COC(=O)c1n[nH]c2ccccc12)NC(=O)NC1CCCCC1 | -2 | -2 | -7 | 1 | 0 | 2
COc1ccccc1Nc1nn2c(=O)c3ccc(C(=O)NCc4cccnc4)cc3nc2s1 | 3 | 51* | · | 2 | 47* | 0
Cc1occc1C(=O)NNC(=S)Nc1ccccc1C(F)(F)F | -2 | -1 | -9 | -3 | 3 | 0
O=C1CCC(=O)N1OCCCCOc1ccccc1 | -5 | 1 | -3 | 0 | 2 | 42*
CC(C)C(NC(=O)OCc1ccccc1)C(=O)OCC(=O)NCc1ccco1 (stereo not given) | 0 | 30 | 28 | 1 | 3 | 0
CN(c1ccccc1)S(=O)(=O)c1ccc(Cl)c(C(=O)Nc2ccccc2N2CCOCC2)c1 | 3 | 0 | 1 | 0 | 2 | ·
CCN1CCN(Cc2ccc(NC(=O)c3ccc(C)c(NC(=O)c4c[nH]c5cc(C(F)(F)F)ccc5c4=O)c3)cc2C(F)(F)F)CC1 | 16 | 0 | 2 | 1 | -76 | ·
Cc1ccc(C2(C)NC(=O)N(CC(=O)Nc3ccc4[nH]c(=O)[nH]c4c3)C2=O)cc1 (stereo not given) | 0 | 1 | 2 | 4 | 72* | 0
COc1ccc(CNC(=O)CC2C[C@H](C(=O)N3CCCCC3)[C@@]3(C)c4[nH]c5ccccc5c4CCN3C2=O)cc1OC (stereo not given in full) | -3 | -3 | 4 | -1 | 0 | 0
Cc1cc(N2CCN(C(c3ccnc4ccccc34)c3nnnn3-c3c(C)cccc3C)CC2)c2ccccc2n1 (stereo not given) | · | · | · | 89* | 4 | ·
Cc1cc(N2CCCCC2)nc(-c2ccc(Br)cc2)n1 | 0 | -4 | -4 | 4 | 45* | 0
CN(C)c1ccc(/C=C2/SC(=O)N(CCN=C3NS(=O)(=O)c4ccccc43)C2=O)cc1 | -1 | -26 | -3 | 1 | 41* | 1
CCN1/C(=C/c2ccc3cc(C)cc(C)c3[n+]2CC)Sc2cc(C)ccc21 | 4 | -34 | 32 | 48* | -41 | ·
CC1(CC(=O)N/N=C/c2cc(Br)c(O)cc2O)OCCO1 | -6 | 1 | -8 | -10 | -3 | 0
NNc1nc2c(Cl)ccc(Cl)c2s1 | 33 | 2 | -2 | 85* | 3 | 1
Cc1c(N=Nc2c(-c3ccc([N+](=O)[O-])cc3)[nH]n(C(N)=S)c2=O)cccc1[N+](=O)[O-] | 82* | 75* | 93* | 71* | 22 | ·
CCC(CO)NCC(O)COCc1ccc2c(c1)OCO2 (stereo not given) | -4 | -3 | -8 | -1 | -1 | 0
CCOC(=O)c1ccc(N2C(=O)c3n[nH]c(C)c3C2c2ccccn2)cc1 (stereo not given) | 1 | 2 | -3 | -3 | 41* | 0
O=C(NCc1ccccn1)c1ccc2c(=O)n3nc(Nc4ccccc4)sc3nc2c1 | -4 | 32 | -3 | 0 | 52* | 0
CCCN(CCC)C(=O)C[n+]1cccc(/C=N/O)c1 | 1 | 0 | 16 | -1 | 0 | 49*
SMILES | STEP block | DNMT1 inh | Scp1 inh | LMPTP inh | SUMO1 PPI mod | GRK2 aptamer HTS
COc1ccc(CNC(=O)C2(CC(=O)NC(C)(C)C)CCCC2)cc1 | 1 | 1 | -10 | -1 | 3 | 2
CCOC(=O)c1ccccc1NC(=O)CN1CCC(n2nnc3cc(C(F)(F)F)ccc32)CC1 | 2 | 5 | 1 | 2 | 61* | 0
C#CCOCCOCCOCCNc1nc(N2CCN(C(=O)CCCCCCCCCCNC(=O)Cn3cc(CCCCCN)nn3)CC2)nc(N2CCN(C(=O)CCCCCCCCCCNC(=O)[C@H]([C@@H](C)CC)n3cc(CCCCN=C(N)N)nn3)CC2)n1 | 8 | -32 | 40 | 5 | 39* | 0
N=C1/C(=C/c2ccc(-c3cccc(C(=O)O)c3)o2)C(=O)N=C2SC=C(c3ccccc3)N12 | 64* | 100* | 68* | 89* | 46* | 3
Cc1ccc2nc(Cl)c(/C=N/NC(=O)[C@H]3C[C@@H]3c3ccccc3)cc2c1 | 3 | 36 | -1 | 4 | 40* | 1
Cc1cnc(C(=O)NCC(c2ccccc2)c2ccccc2)cn1 | -2 | -1 | -1 | 2 | 1 | 0
O=Cc1nc(-c2ccc(Cl)cc2)n2ccccc12 | 0 | 6 | -2 | 0 | -22 | 1
CSc1nc2nc(C)c(CCC(=O)OCC(=O)Nc3ccc(F)cc3)c(C)n2n1 | 1 | 0 | -3 | 1 | 1 | ·
COc1ccccc1-c1csc(C(NC(C)=O)c2ccccc2)n1 (stereo not given) | 0 | -3 | · | -1 | -6 | ·
Cc1cc(O)c(C(C)C)cc1NC(=O)c1cccc(Cl)c1 | -2 | -1 | -9 | 1 | -2 | 0
CN1C(=O)S/C(=C/c2ccc(OCc3cccc(C(=O)O)c3)cc2)C1=O | 2 | 1 | 52* | 4 | -14 | 0
COc1cc(/C=C2\C(=N)N3N=C(S(C)(=O)=O)SC3=NC2=O)cc(OC)c1OCCOc1ccc(C)cc1 | 2 | -7 | 11 | 1 | -5 | 3
CCN(CC(=O)NCc1ccc(F)cc1)C(=O)Cc1ccc(OC)cc1 | 2 | -4 | -2 | 0 | -5 | 0
Cc1ccc(-n2c(C)cc(/C=N/Nc3ccc([N+](=O)[O-])cn3)c2C)cc1 | 0 | 1 | 102* | 0 | -5 | 0
Cc1ccn2cc(-c3ccc4c(c3)NC(=O)CO4)nc2c1 | 3 | 1 | -1 | 16 | 54* | 0
O=C(O)c1nn(Cc2csc(-c3ccccc3)n2)c(=O)c2ccccc12 | -2 | 1 | -1 | 0 | 0 | 0
CCOc1cc(OCC)cc(C(=O)N2CCC[C@H]2C(=O)N2CCC[C@H]2C(=O)N(C)Cc2ccccc2)c1 | · | · | · | 8 | 59* | ·
Cc1cc2c(n1-c1ccc(C(=O)O)cc1)CCCCC2 | · | · | · | · | · | 68*
CCOC(=O)c1ccc2c(c1)N(CC#N)C(=O)C(C)(C)O2 | -4 | -1 | -1 | 0 | 21 | 4
COc1ccccc1CCNC(=O)c1cc(-c2ccccn2)nc2ccc(Br)cc12 | · | · | · | · | · | 0
Cn1cnc2c1c(=O)n(Cc1ccccc1)c(=O)n2C | 0 | 4 | -7 | -2 | -4 | 2
